# Assay results published in ChEMBL document CHEMBL4765230, “Discovery of Orally Efficacious Phosphoinositide 3-Kinase δ Inhibitors with Improved Metabolic Stability” (J Med Chem, 2016).
# Tests used:
# [1] = Selectivity index, ratio of IC50 for inhibition of human full length PI3K p110alpha/p85alpha to IC50 for inhibition of human full length PI3K p110delta/p85alpha
# [2] = Half life of the compound; format: physicochemical
# [3] = target: PI3K p110 beta/p85 alpha (Homo sapiens, UniProt P42338); assay: Inhibition of recombinant human full-length N-terminal His-tagged PI3K p110beta/p85alpha using […] as substrate measured after 30 mins by TR-FRET assay; format: protein-complex assay
# [4] = target: T1, Phosphatidylinositol 4,5-bisphosphate 3-kinase catalytic subunit delta isoform (Homo sapiens, UniProt O00329); assay: Inhibition of PI3Kdelta in human whole blood assessed as reduction in anti-FCepsilonR1 mAb-stimulated basophil activation preincubated for 60 mins followed by anti-FCepsilonR1 mAb stimulation and measured after 25 mins by flow cytometry analysis; format: tissue-based
# T1 sequence (O00329 whole entry): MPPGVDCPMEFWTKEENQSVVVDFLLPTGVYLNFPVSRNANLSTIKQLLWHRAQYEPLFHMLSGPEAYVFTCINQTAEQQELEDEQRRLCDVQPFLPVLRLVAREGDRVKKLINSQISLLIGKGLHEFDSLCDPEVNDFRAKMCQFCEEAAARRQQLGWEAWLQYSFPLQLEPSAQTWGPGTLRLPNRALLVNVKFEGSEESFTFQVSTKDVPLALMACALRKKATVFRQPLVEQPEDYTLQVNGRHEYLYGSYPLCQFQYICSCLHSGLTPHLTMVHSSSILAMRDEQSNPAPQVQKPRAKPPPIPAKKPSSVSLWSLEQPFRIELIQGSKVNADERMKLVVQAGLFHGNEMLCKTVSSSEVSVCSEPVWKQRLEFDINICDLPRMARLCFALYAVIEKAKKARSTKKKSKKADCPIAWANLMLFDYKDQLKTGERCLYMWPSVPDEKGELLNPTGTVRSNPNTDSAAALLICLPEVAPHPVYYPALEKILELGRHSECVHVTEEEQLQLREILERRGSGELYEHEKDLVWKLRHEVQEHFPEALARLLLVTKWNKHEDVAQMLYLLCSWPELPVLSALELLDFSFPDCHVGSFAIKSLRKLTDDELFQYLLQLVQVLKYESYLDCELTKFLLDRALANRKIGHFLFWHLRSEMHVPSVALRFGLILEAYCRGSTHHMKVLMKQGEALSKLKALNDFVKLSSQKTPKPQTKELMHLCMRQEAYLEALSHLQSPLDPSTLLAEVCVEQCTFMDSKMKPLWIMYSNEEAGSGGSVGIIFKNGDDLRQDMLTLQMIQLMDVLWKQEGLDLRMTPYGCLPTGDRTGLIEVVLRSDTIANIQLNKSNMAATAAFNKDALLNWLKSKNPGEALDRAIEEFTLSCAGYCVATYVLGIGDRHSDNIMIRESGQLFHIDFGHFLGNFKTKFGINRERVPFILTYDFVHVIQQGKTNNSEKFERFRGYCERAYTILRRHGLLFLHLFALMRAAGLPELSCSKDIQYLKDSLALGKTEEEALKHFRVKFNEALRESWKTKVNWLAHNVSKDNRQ
# [5] = Selectivity index, ratio of IC50 for inhibition of recombinant human full-length N-terminal His-tagged PI3K p110beta/p85alpha to IC50 for inhibition of human full length PI3K p110delta/p85alpha
# [6] = target: PI3-kinase p110-alpha/p85-alpha (Homo sapiens, UniProt P42336); assay: Inhibition of human full length PI3K p110alpha/p85alpha using […] as substrate measured after 30 mins by TR-FRET assay; format: protein-complex assay
# [7] = Chemical stability of the compound at pH 2 phosphate buffer assessed as time required for 50% hydrolytic degradation at 100 ug/ml and 40 degreeC by UPLC-UV analysis; format: physicochemical; details: dose 100 µg/ml, read-out: Time (converted)
# Summary of the method: (§1)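 Compound diluted from acetonitrile or DMSO stock to 100 μg/mL final in 50 mM phosphate buffer, pH 2 (or pH 7), ionic strength 0.15 M NaCl, 40 °C in autosampler. Timed injections analysed by reverse-phase UPLC-UV (220 nm); pseudo-first-order kobs from ln c vs time; t50 and t90 calculated.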
# [8] = Chemical stability of the compound under aqueous acidic condition; format: physicochemical; details: buffer; summary of the method: as §1
# [9] = Selectivity index, ratio of IC50 for inhibition of human full length PI3K p110gamma to IC50 for inhibition of human full length PI3K p110delta/p85alpha
# [10] = Clearance in dog at 1 mg/kg, iv; format: ADME, organism-based, Canis lupus familiaris; details: in vivo
# [11] = Volume of distribution at steady state in rat at 1 mg/kg, iv; format: ADME, organism-based; details: in vivo, read-out: Vdss
# Summary of the method: (§2)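 Rats and dog received 1 mg/kg intravenously, formulated in 12% w/v Captisol in water. Volume of distribution was taken at steady state from the iv plasma profile. Three animals per dosing route.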
# [12] = target: PI3-kinase p110-delta/p85-alpha (Homo sapiens, UniProt O00329); assay: Inhibition of human full length PI3K p110delta/p85alpha using […] as substrate measured after 30 mins by TR-FRET assay; format: protein-complex assay
# [13] = Chemical stability of the compound at pH 2 phosphate buffer assessed as time required for 90% hydrolytic degradation at 100 ug/ml and 40 degreeC by UPLC-UV analysis; format: physicochemical; details: in the assay text read “10% hydrolytic degradation” for “90% hydrolytic degradation”, dose 100 µg/ml; summary of the method: as §1
# [14] = Volume of distribution at steady state in dog at 1 mg/kg, iv; format: ADME, organism-based, Canis lupus familiaris; details: in vivo, read-out: Vdss; summary of the method: as §2
# [15] = Clearance in rat at 1 mg/kg, iv; format: ADME, organism-based; details: in vivo
# [16] = Oral bioavailability in rat at 5 mg/kg; format: ADME, organism-based; details: in vivo
# [17] = target: Phosphatidylinositol 4,5-bisphosphate 3-kinase catalytic subunit gamma isoform (Homo sapiens, UniProt P48736); assay: Inhibition of human full length PI3K p110gamma using […] as substrate measured after 30 mins by TR-FRET assay
# [18] = Chemical stability assessed as time taken for hydrolytic degradation at pH 2; format: physicochemical; details: buffer; summary of the method: as §1
# [19] = Thermal stability of compound assessed as half life at 40 degreeC measured over 72 hrs by HPLC analysis; format: physicochemical
# [20] = Clearance in cynomolgus monkey at 1 mg/kg, iv; format: ADME, organism-based, Macaca fascicularis; details: in vivo
# [21] = Half life in cynomolgus monkey at 1 mg/kg, iv; format: ADME, organism-based, Macaca fascicularis; details: in vivo
# [22] = Half life in dog at 1 mg/kg, iv; format: ADME, organism-based, Canis lupus familiaris; details: in vivo
# [23] = Half life in rat at 1 mg/kg, iv; format: ADME, organism-based; details: in vivo
# [24] = Volume of distribution at steady state in cynomolgus monkey at 1 mg/kg, iv; format: ADME, organism-based, Macaca fascicularis; details: in vivo, read-out: Vdss
# [25] = Drug degradation at low pH; format: physicochemical; summary of the method: as §1
# Phosphatidylinositol 4,5-bisphosphate 3-kinase catalytic subunit gamma isoform, sequence (P48736 whole entry, canonical isoform): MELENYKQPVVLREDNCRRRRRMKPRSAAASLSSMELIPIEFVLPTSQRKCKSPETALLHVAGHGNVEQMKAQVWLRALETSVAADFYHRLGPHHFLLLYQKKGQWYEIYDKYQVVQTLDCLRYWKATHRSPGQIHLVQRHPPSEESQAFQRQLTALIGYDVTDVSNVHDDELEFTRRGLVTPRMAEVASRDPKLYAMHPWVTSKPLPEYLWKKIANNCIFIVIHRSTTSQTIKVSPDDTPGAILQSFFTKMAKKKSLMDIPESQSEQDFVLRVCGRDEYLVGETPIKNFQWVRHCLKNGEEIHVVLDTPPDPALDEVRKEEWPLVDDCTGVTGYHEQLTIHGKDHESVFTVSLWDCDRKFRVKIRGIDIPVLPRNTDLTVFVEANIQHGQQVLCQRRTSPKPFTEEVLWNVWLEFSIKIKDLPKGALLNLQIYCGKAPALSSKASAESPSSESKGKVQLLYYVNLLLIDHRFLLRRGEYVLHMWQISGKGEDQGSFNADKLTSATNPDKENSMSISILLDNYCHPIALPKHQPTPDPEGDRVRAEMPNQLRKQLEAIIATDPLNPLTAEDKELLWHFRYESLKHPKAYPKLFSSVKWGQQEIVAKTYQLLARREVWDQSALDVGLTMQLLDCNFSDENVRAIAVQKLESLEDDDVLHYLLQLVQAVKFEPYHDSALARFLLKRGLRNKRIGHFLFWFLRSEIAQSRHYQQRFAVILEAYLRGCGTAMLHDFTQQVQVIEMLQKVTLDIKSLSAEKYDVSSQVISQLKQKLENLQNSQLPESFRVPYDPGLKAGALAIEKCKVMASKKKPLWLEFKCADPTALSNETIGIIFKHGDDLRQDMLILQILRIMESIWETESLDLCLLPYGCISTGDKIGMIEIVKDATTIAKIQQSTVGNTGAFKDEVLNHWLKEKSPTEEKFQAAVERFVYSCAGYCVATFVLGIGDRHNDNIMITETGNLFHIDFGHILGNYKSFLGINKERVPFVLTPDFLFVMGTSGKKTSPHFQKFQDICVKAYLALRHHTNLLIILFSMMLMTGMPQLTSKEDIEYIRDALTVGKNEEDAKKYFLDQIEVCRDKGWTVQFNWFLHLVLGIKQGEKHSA
# PI3-kinase p110-alpha/p85-alpha, sequence (P27986 whole entry): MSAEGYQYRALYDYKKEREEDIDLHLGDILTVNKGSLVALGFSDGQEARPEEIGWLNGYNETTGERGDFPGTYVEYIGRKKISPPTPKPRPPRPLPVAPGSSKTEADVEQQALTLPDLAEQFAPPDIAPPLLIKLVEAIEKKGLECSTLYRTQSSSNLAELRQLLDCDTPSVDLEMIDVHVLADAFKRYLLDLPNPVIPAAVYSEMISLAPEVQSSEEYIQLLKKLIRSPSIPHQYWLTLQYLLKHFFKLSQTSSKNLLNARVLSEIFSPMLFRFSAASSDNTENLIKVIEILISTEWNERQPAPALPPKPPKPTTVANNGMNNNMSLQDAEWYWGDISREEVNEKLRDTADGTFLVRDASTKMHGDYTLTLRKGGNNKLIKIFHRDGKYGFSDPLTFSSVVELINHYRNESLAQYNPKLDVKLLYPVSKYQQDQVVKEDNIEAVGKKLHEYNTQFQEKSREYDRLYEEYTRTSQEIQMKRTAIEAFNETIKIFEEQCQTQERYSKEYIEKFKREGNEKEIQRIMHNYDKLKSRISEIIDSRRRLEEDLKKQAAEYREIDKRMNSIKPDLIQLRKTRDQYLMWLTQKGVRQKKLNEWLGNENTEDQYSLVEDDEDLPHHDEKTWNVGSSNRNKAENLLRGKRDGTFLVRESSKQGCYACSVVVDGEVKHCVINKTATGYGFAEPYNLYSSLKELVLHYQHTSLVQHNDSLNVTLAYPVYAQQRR
# PI3-kinase p110-alpha/p85-alpha, sequence (P42336 whole entry): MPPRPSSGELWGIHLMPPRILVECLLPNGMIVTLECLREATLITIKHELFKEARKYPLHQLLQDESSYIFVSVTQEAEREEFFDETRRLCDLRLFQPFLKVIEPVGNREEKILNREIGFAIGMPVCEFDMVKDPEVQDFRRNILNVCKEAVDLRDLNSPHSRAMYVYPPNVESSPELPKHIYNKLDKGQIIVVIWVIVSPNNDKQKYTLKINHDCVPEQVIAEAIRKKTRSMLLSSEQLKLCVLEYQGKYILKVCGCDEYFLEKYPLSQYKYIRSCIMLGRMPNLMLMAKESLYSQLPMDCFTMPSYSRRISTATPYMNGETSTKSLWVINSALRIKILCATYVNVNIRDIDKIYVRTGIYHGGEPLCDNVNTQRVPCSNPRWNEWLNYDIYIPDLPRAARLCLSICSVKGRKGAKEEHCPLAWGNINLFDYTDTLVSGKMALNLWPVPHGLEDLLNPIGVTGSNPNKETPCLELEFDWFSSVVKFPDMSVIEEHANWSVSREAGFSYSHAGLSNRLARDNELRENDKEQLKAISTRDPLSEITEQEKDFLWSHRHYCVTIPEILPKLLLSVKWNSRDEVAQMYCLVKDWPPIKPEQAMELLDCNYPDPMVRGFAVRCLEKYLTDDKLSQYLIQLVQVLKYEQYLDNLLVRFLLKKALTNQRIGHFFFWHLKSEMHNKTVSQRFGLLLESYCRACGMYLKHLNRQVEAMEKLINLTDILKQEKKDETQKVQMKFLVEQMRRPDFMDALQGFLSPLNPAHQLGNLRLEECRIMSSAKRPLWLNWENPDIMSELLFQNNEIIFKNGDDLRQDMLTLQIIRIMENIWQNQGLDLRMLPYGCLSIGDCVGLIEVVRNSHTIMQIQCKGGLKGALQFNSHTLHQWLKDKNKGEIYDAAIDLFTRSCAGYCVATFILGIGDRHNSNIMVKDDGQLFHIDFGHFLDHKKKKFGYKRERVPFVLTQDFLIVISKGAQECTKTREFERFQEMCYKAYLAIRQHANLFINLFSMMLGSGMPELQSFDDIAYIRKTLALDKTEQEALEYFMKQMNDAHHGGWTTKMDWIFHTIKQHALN
# PI3-kinase p110-delta/p85-alpha, sequence (P27986 whole entry, one chain of several): as the sequence (P27986 whole entry) above
# PI3K p110 beta/p85 alpha, sequence (P27986 whole entry, canonical isoform): as the sequence (P27986 whole entry) above
# PI3K p110 beta/p85 alpha, sequence (P42338 whole entry, canonical isoform): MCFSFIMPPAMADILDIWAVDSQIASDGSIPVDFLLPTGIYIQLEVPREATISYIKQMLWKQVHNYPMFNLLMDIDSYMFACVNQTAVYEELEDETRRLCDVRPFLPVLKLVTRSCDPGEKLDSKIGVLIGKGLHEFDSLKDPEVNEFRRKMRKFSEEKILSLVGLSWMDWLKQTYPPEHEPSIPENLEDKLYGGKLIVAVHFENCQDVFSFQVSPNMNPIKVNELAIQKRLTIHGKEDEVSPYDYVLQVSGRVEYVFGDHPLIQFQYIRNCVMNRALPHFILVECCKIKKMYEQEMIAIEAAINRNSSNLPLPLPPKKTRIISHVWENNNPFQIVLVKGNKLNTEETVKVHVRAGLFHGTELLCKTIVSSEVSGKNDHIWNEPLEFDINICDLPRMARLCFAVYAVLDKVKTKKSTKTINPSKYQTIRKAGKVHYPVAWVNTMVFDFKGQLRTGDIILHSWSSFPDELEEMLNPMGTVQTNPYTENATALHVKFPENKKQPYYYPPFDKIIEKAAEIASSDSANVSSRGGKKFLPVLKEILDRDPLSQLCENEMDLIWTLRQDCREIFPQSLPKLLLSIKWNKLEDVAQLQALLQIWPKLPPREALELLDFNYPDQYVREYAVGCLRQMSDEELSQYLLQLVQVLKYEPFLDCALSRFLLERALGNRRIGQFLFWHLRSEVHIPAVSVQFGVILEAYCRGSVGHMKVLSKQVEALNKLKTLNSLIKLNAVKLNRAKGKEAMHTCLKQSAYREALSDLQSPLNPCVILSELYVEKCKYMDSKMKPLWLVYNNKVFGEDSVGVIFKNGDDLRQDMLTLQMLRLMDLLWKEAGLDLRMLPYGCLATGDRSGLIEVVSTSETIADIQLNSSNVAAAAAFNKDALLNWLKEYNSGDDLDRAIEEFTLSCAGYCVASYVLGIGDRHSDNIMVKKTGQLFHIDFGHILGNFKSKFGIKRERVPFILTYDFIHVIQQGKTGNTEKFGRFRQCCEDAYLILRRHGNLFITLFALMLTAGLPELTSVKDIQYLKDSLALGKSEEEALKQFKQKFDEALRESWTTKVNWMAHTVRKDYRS
Compound,IC50 [3] [nM],EC50 [4] [nM],IC50 [6] [nM],half-life at 100 ug/ml [7] [h],IC50 [12] [nM],Time [13] [h],IC50 [17] [nM],other results
C[C@H](Nc1nc(N)nc(N)c1C#N)c1nc2cccc(Cl)c2c(=O)n1-c1ccccc1,9.4,0.3,240,358,–,–,–,Ratio IC50 [1]: 2200; half-life [2]: 358 h; Ratio IC50 [5]: 80; Stabilty [8]: Stable; Ratio IC50 [9]: 60
CC[C@H](Nc1nc(N)nc(N)c1C#N)c1nc2c(F)ccc(Cl)c2c(=O)n1-c1cccnc1,310,2,1500,19,2,2.8,520,clearance [10]: 2.17 mL/min/kg; Vd [11]: 0.54 L/kg; Vd [14]: 0.3 L/kg; clearance [15]: 5 mL/min/kg; bioavailability [16]: 37%
C[C@H](Nc1nc(N)nc(N)c1C#N)c1nc2c(F)ccc(F)c2c(=O)n1-c1cccnc1,770,11,4020,–,–,–,940,–
Cc1ncccc1-n1c([C@H](C)Nc2nc(N)nc(N)c2C#N)nc2cccc(Cl)c2c1=O (stereo in doubt; 24),440,–,6800,–,–,–,650,–
Cc1ccncc1-n1c([C@H](C)Nc2nc(N)nc(N)c2C#N)nc2cccc(Cl)c2c1=O (stereo in doubt; 25),21,–,880,23,–,3.5,70,Time [18]: > 3 h
C[C@H](Nc1nc(N)nc(N)c1C#N)c1nc2c(Cl)ccc(Cl)c2c(=O)n1-c1cccnc1,76,0.9,1300,15,–,2.3,330,–
Cc1c(F)cncc1-n1c([C@H](C)Nc2nc(N)nc(N)c2C#N)nc2cccc(Cl)c2c1=O (stereo in doubt; 27),120,–,1200,30,0.3,4.6,25,Time [18]: > 3 h; half-life [19]: 1750 h
Cc1ncccc1-n1c([C@H](C)Nc2nc(N)nc(N)c2C#N)nc2cccc(Cl)c2c1=O (stereo in doubt; 23),350,–,1600,20,1.3,3.1,160,Time [18]: > 3 h
C[C@H](Nc1nc(N)nc(N)c1C#N)c1nc2cccc(Cl)c2c(=O)n1-c1cccnc1,100,0.9,1030,2.7,–,0.2,72,Ratio IC50 [1]: 1700; clearance [10]: 3.33 mL/min/kg; Vd [11]: 1.9 L/kg; clearance [20]: 1.67 mL/min/kg; half-life [21]: 4.9 h; Ratio IC50 [5]: 160; Vd [14]: 0.9 L/kg; half-life [22]: 5.6 h; clearance [15]: 25 mL/min/kg; half-life [23]: 2.5 h; Ratio IC50 [9]: 120; Vd [24]: 0.5 L/kg; bioavailability [16]: 42%
CC[C@H](Nc1nc(N)nc(N)c1C#N)c1nc2cccc(Cl)c2c(=O)n1-c1cccnc1,–,–,–,4.3,–,0.65,–,Drug degradation [25]: Active
N#Cc1c(N)nc(N)nc1N[C@H](c1nc2cccc(Cl)c2c(=O)n1-c1cccnc1)C1CC1,–,–,–,3.6,–,0.5,–,Drug degradation [25]: Active
C[C@H](Nc1nc(N)nc(N)c1C#N)c1nc2cccc(Cl)c2c(=O)n1-c1cncc(C(F)(F)F)c1,4800,21,10000,–,17,–,1300,–
